Experimental findings from ChEMBL document CHEMBL2203086, “Structure-Based Discovery of a Novel Pentamidine-Related Inhibitor of the Calcium-Binding Protein S100B” (ACS Med Chem Lett, 2012) are described below.

A short description of assay [1]: Binding affinity to rat/bovine recombinant S100B expressed in Escherichia coli [HMS174(DE3)strain] by NMR spectroscopy.
Assay [2] in a line: Destabilization of rat/bovine S100B assessed as change in melting temperature by differential scanning calorimetry. In a few lines: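 DSC on S100B dialyzed into 5 mM HEPES pH 7.2, 15 mM NaCl, 10 mM CaCl2, 0.5 mM TCEP, at 40-50 µM per monomer. Compound prepared in dialysis buffer, 200 µM final. Buffer reference scans subtracted and data normalized to protein concentration. Apparent Tm taken from peak maxima, compared against ligand-free S100B.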
On the technique in general: In DSC, transitions show as peaks or steps in heat flow.

Assay [3] relates to Malme-3M. As to the kind of experiment: Growth inhibition of human MALME-3M cells transfected with S100B siRNA after 4 days by SYBR green assay. Format: functional, cell-based. In a few lines:
(§1)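 MALME-3M melanoma cells, stable hairpin-vector lines with scrambled control siRNA (high S100B) or S100B knockdown siRNA (clone #7), grown in IMDM with 20% FBS, neomycin omitted during assay. Seeded in 384-well plates and grown 24 h at 37 °C, 5% CO2. Compound added, DMSO in controls, then 4 days incubation. Lysed with 1.2% Igepal plus SYBR Green I (1:10,000) for 24 h. Fluorescence read at 485/520 nm as a DNA/cell-number measure, and IC50 derived.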

The test system of assay [4] is Malme-3M. The assay is described as follows: Growth inhibition of human MALME-3M cells overexpressing calcium-binding protein S100B after 4 days by SYBR green assay. Format: functional, cell-based. In a few lines:
as §1

Assay [5] is described as follows: Binding affinity to rat/bovine recombinant S100B at weaker site expressed in Escherichia coli [HMS174(DE3)strain] by NMR spectroscopy.
Assay [6] can be described thus: Binding affinity to rat/bovine recombinant S100B at tight site expressed in Escherichia coli [HMS174(DE3)strain] by NMR spectroscopy.
Where [7] appears, read: Homo sapiens, Malme-3M, 96 h, read-out: IC50.

Broadly, the Kd is the constant that tells how readily two partners part at equilibrium. The ΔTm is the change in melting temperature against a reference sample. A word on the IC50: it is the concentration that inhibits the measured activity by half. Turning to `N=C(N)c1ccc(OCCCCCCCOc2ccc(C(=N)N)cc2)cc1` [HEPTAMIDINE], the Kd in assay [1] (read-out: Kd) was 6.9 µM. Besides, in assay [2], the shift in melting temperature (ΔTm) came out at 18.3 °C. The IC50 with Malme-3M [3] (setting [7]) came out at 6.8 µM; with Malme-3M [4] (setting [7]), 4.2 µM.

Turning to `N=C(N)c1ccc(OCCCCCCOc2ccc(C(=N)N)cc2)cc1` [HEXAMIDINE], in assay [1], the Kd entry is “Not Active”. For the same compound, the IC50 result in the assay on Malme-3M [3] (malme-3m) and in the assay on Malme-3M [4] (malme-3m) was “Not Active” throughout.

Turning to `N=C(N)c1ccc(OCCCCCOc2ccc(C(=N)N)cc2)cc1` [PENTAMIDINE], the ΔTm in assay [2] was determined as 1 °C. In addition, the Kd in assay [5] came out at 40 µM; in assay [6], 0.13 µM. Besides, the IC50 in the assay on Malme-3M [3] (setting [7]) was determined as 12.2 µM; in the assay on Malme-3M [4] (setting [7]), 10.2 µM.
